Measurements taken from ChEMBL document CHEMBL4396873, “Discovery of Potent, Selective, and Short-Acting Peptidic V2 Receptor Agonists” (J Med Chem, 2019).
Activity calls are given as the source filed them. The calls are words filed in the database; no cut-off is given here. Numbered stars: 1 amine (or outer) side, 2 acyl side, 3 side chain; on linkers, the order of the positions; unused ones are H or OH. Bridge positions count the residues as written; N and C are the ends. Square brackets hold non-standard residues; d marks the D form. Peptide text beside a SMILES is read from it. * marks the point of attachment. Phe(4-Cl) = N[C@@H](Cc1ccc(Cl)cc1)C(=O)O; Phe(4-F) = N[C@@H](Cc1ccc(F)cc1)C(=O)O; Phe(4-Me) = Cc1ccc(C[C@H](N)C(=O)O)cc1; 2Thi = N[C@@H](Cc1cccs1)C(=O)O; X4 = N=C(N)NCCC[C@@H](CO)N*; X2 = N=C(N)NCCC[C@H](CO)N*; hCys = N[C@@H](CCS)C(=O)O; X1 = O=C(CCC[*:2])[*:1]; X3 = O=C(CC[*:2])[*:1]; Mpa = O=C(O)CCS

Tests used:
[1] = Clearance in Sprague-Dawley rat at 0.1 mg/kg, iv administered as cassette dose by LC-MS/MS analysis; type: ADME, organism-based; details: in vivo
[2] = Protein binding in rat plasma at 200 to 1000 ng/ml measured after 15 mins by UC-LC/MS/MS analysis; type: ADME, cell-free; details: read-out: PPB (converted)
Method in brief: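 Peptide spiked into rat plasma to final 200-1000 ng/mL, incubated 15 min at 37 °C, ultracentrifuged at 773,000 xg for 30 min at 37 °C; middle-layer sample quantified by LC/MS/MS; binding (%) = (Ci − Cm)/Ci × 100; quadruplicate.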

Vasopressin V1a receptor = Vasopressin V1a receptor (Homo sapiens, UniProt P37288); test: Agonist activity at recombinant human V1a receptor expressed in HEK293 cells up to 1000 nM measured after 5 hrs by luciferase reporter gene assay; type: cell-based; details: hek293, 5 h
Sequence of Vasopressin V1a receptor (P37288 whole entry): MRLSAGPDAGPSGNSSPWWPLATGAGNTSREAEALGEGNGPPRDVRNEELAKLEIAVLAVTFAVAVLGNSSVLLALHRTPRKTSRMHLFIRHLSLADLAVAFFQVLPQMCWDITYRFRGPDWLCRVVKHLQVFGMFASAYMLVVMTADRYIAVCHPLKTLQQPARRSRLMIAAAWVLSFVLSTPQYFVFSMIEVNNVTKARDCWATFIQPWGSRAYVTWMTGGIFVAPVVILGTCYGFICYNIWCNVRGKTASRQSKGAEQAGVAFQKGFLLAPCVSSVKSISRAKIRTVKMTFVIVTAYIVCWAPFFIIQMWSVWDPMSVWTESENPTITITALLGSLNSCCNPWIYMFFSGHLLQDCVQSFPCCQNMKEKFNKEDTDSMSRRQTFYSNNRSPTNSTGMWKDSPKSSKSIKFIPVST

Oxytocin receptor = molecular target: T1, Oxytocin receptor (Homo sapiens, UniProt P30559); test: Agonist activity at human OTR stably expressed in CHOK1 cells by NFAT-luciferase reporter gene assay; type: cell-based
T1 sequence (P30559 whole entry): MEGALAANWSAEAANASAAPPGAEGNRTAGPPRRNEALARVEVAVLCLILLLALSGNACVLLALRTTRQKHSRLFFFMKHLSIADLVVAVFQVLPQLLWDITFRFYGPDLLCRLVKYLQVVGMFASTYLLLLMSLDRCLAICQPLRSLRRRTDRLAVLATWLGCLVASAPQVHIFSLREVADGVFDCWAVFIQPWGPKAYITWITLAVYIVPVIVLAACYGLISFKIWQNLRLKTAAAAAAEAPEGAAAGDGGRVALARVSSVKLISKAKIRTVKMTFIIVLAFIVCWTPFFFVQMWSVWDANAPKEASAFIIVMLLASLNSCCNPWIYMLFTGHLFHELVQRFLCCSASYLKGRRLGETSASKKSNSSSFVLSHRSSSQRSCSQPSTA

[3] = molecular target: T2, Oxytocin receptor (Homo sapiens) (UniProt P30559); test: Agonist activity at human OTR stably expressed in CHOK1 cells up to 10000 nM by NFAT-luciferase reporter gene assay; type: cell-based
T2 sequence (whole entry): T1 sequence (P30559 whole entry)

Vasopressin V2 receptor = Vasopressin V2 receptor (Homo sapiens, UniProt P30518); test: Agonist activity at recombinant human V2 receptor expressed in HEK293 cells measured after 5 hrs by cAMP response element driven luciferase reporter gene assay; type: functional, cell-based
Sequence of Vasopressin V2 receptor (P30518 whole entry): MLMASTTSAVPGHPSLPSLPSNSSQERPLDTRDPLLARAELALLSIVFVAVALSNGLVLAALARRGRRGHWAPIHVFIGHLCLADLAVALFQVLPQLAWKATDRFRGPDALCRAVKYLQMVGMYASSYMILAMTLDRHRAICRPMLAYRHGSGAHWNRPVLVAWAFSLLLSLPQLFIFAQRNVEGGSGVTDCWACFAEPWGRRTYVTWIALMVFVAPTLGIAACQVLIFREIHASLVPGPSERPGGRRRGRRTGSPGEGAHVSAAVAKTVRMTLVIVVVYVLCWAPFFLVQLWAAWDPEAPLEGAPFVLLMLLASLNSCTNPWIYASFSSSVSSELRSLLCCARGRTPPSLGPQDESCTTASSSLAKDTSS

[4] = Non-renal clearance in nephrectomized Sprague-Dawley rat at 0.1 mg/kg, iv administered as cassette dose by LC-MS/MS analysis; type: ADME, organism-based; details: in vivo

Row | SMILES | clearance [1] [mL/min/kg] | fraction unbound at […] [2] | Activity (Vasopressin V1a receptor) | EC50 (Oxytocin receptor) [nM] | Activity [3] | EC50 (Vasopressin V2 receptor) [nM] | CL [4] [%]
1 | CC(C)[C@@H]1NC(=O)[C@H](Cc2ccc(F)cc2)NC(=O)[C@H](Cc2ccc(Cl)cc2)NC(=O)CCCSC[C@@H](C(=O)N2CCC[C@H]2C(=O)N[C@@H](CO)CCCNC(=N)N)NC(=O)[C@H](CC(N)=O)NC1=O ([Phe(4-Cl)][Phe(4-F)]VNCP-X2; linker N-5 via X1) | 3.8 | 0.07 | Not Active | > 10000 | – | – | –
2 | CCNC(=O)[C@@H](CCCNC(=N)N)NC(=O)[C@@H]1CSCN1C(=O)[C@@H]1CCSCCC(=O)N[C@@H](Cc2ccc(Cl)cc2)C(=O)N[C@@H](Cc2cccs2)C(=O)N[C@@H](C(C)C)C(=O)N[C@@H](CC(N)=O)C(=O)N1 | 11 | 0.08 | Not Active | – | inactive | 0.11 | –
3 | CCNC(=O)[C@@H](CCCNC(=N)N)NC(=O)[C@@H]1C[C@@H](O)CN1C(=O)[C@@H]1CSCCCC(=O)N[C@@H](Cc2ccc(Cl)cc2)C(=O)N[C@@H](Cc2ccccc2)C(=O)N[C@@H](C(C)C)C(=O)N[C@@H](CC(N)=O)C(=O)N1 | 3.3 | 0.09 | Not Active | – | inactive | 0.29 | –
4 | CC(C)[C@@H]1NC(=O)[C@H](Cc2cccs2)NC(=O)[C@H](Cc2ccc(O)cc2)NC(=O)CCCSC[C@@H](C(=O)N2CCC[C@H]2C(=O)N[C@H](CO)CCCNC(=N)N)NC(=O)[C@H](CC(N)=O)NC1=O (Y[2Thi]VNCP-X4; linker N-5 via X1) | 8.1 | 0.85 | Not Active | 230 | – | 0.1 | –
5 | CC(C)NC(=O)[C@@H](CCCNC(=N)N)NC(=O)[C@@H]1CCCN1C(=O)[C@@H]1CSCCCC(=O)N[C@@H](Cc2ccc(Cl)cc2)C(=O)N[C@@H](Cc2cccs2)C(=O)N[C@@H](C(C)C)C(=O)N[C@@H](CC(N)=O)C(=O)N1 | 15 | 0.15 | Not Active | – | inactive | 0.45 | 58
6 | CC(C)[C@@H]1NC(=O)[C@H](Cc2cccs2)NC(=O)[C@H](Cc2ccc(O)cc2)NC(=O)CCCSC[C@@H](C(=O)N2CCC[C@H]2C(=O)N[C@H](CCCNC(=N)N)C(=O)NCc2ccccc2)NC(=O)[C@H](CC(N)=O)NC1=O | 14 | 0.55 | Not Active | – | inactive | 0.26 | 71
7 | CNC(=O)[C@@H](CCCNC(=N)N)NC(=O)[C@@H]1CCCN1C(=O)[C@@H]1CSCCCC(=O)N[C@@H](Cc2ccc(Cl)cc2)C(=O)N[C@@H](Cc2cccs2)C(=O)N[C@@H](C(C)C)C(=O)N[C@@H](CC(N)=O)C(=O)N1 | 9.1 | 0.18 | Not Active | – | inactive | 0.27 | –
8 | Cc1ccc(C[C@@H]2NC(=O)CCCSC[C@@H](C(=O)N3CCC[C@H]3C(=O)N[C@@H](CO)CCCNC(=N)N)NC(=O)[C@H](CC(N)=O)NC(=O)[C@H](C(C)C)NC(=O)[C@H](Cc3cccs3)NC2=O)cc1 ([Phe(4-Me)][2Thi]VNCP-X2; linker N-5 via X1) | 5.3 | 0.32 | Not Active | > 10000 | – | – | 30
9 | CC(C)[C@@H]1NC(=O)[C@H](Cc2cccs2)NC(=O)[C@H](Cc2ccc(Cl)cc2)NC(=O)CCCSC[C@@H](C(=O)N2CCC[C@H]2C(=O)N[C@H](CO)CCCNC(=N)N)NC(=O)[C@H](CC(N)=O)NC1=O ([Phe(4-Cl)][2Thi]VNCP-X4; linker N-5 via X1) | 8.1 | 0.19 | Not Active | > 10000 | – | – | –
10 | CC(C)CNC(=O)[C@@H](CCCNC(=N)N)NC(=O)[C@@H]1C[C@@H](O)CN1C(=O)[C@@H]1CCSCCC(=O)N[C@@H](Cc2ccc(Cl)cc2)C(=O)N[C@@H](Cc2cccs2)C(=O)N[C@@H](C(C)C)C(=O)N[C@@H](CC(N)=O)C(=O)N1 | 5.9 | 0.08 | Not Active | – | inactive | 0.2 | –
11 | CC(C)[C@@H]1NC(=O)[C@H](Cc2cccs2)NC(=O)[C@H](Cc2ccc(Cl)cc2)NC(=O)CCCSC[C@@H](C(=O)N2CCC[C@H]2C(=O)N[C@@H](CO)CCCNC(=N)N)NC(=O)[C@H](CC(N)=O)NC1=O ([Phe(4-Cl)][2Thi]VNCP-X2; linker N-5 via X1) | 4 | 0.2 | Not Active | > 10000 | – | – | –
12 | CCNC(=O)[C@@H](CCCNC(=N)N)NC(=O)[C@@H]1CCCN1C(=O)[C@@H]1CCSCCC(=O)N[C@@H](Cc2ccc(Cl)cc2)C(=O)N[C@@H](Cc2cccs2)C(=O)N[C@@H](C(C)C)C(=O)N[C@@H](CC(N)=O)C(=O)N1 | 5.3 | 0.1 | Not Active | – | inactive | 0.19 | 67
13 | CC(C)[C@@H]1NC(=O)[C@H](Cc2cccs2)NC(=O)[C@H](Cc2ccc(O)cc2)NC(=O)CCSCC[C@@H](C(=O)N2CCC[C@H]2C(=O)N[C@@H](CO)CCCNC(=N)N)NC(=O)[C@H](CC(N)=O)NC1=O (Y[2Thi]VN[hCys]P-X2; linker N-5 via X3) | 6.9 | 0.74 | Not Active | 160 | – | 0.08 | –
14 | CC(C)[C@@H]1NC(=O)[C@H](Cc2cccs2)NC(=O)[C@H](Cc2ccc(Cl)cc2)NC(=O)CCCSC[C@@H](C(=O)N2CSC[C@H]2C(=O)N[C@H](CCCNC(=N)N)C(=O)NCCc2cccs2)NC(=O)[C@H](CC(N)=O)NC1=O | 34 | 0.07 | Not Active | – | inactive | 0.17 | 100
15 | CC(C)[C@@H]1NC(=O)[C@H](Cc2ccccc2)NC(=O)[C@H](Cc2ccc(O)cc2)NC(=O)CCSSC[C@@H](C(=O)N2CCC[C@H]2C(=O)N[C@H](CCCNC(=N)N)C(=O)NCC(N)=O)NC(=O)[C@H](CC(N)=O)NC1=O ([Mpa]YFVNCP[dR]G-NH2; disulfide 1-6) | 9.6 | 0.69 | Not Active | – | – | 0.05 | –
16 | CCNC(=O)[C@@H](CCCNC(=N)N)NC(=O)[C@@H]1CCCN1C(=O)[C@@H]1CSSCCC(=O)N[C@@H](Cc2ccc(Cl)cc2)C(=O)N[C@@H](Cc2cccs2)C(=O)N[C@@H](C(C)C)C(=O)N[C@@H](CC(N)=O)C(=O)N1 | 11 | 0.12 | Not Active | – | inactive | 0.32 | 81
17 | CC(C)[C@@H]1NC(=O)[C@H](Cc2cccs2)NC(=O)[C@H](Cc2ccc(Cl)cc2)NC(=O)CCSCC[C@@H](C(=O)N2CCC[C@H]2C(=O)N[C@@H](CO)CCCNC(=N)N)NC(=O)[C@H](CC(N)=O)NC1=O ([Phe(4-Cl)][2Thi]VN[hCys]P-X2; linker N-5 via X3) | 2.8 | 0.11 | Not Active | > 10000 | – | – | 66
18 | CC(C)[C@@H]1NC(=O)[C@H](Cc2ccc(F)cc2)NC(=O)[C@H](Cc2ccc(Cl)cc2)NC(=O)CCCSC[C@@H](C(=O)N2CSC[C@H]2C(=O)N[C@H](CCCNC(=N)N)C(=O)NCCc2cccs2)NC(=O)[C@H](CC(N)=O)NC1=O | 27 | 0.04 | Not Active | – | inactive | 0.3 | 100
